From ChEMBL document CHEMBL1132433, “6-Substituted 2-oxo-2H-1-benzopyran-3-carboxylic acid as a core structure for specific inhibitors of human leukocyte elastase” (J Med Chem, 1999)

Key:
[1] = molecular target: Chymotrypsinogen A (Bos taurus) (UniProt P00766); experiment: Evaluation of kinetic parameter Ki/KI(1/M.1/S) by its ability to inhibit the Alpha-CT (Bovine alpha-chymotrypsin) enzyme
[2] = molecular target: T1, Neutrophil elastase (Homo sapiens) (UniProt P08246); experiment: Evaluation of kinetic parameter Ki/KI(1/M.1/S) by its ability to inhibit the HLE(Human Leukocyte Elastase) enzyme.
T1 sequence (whole entry): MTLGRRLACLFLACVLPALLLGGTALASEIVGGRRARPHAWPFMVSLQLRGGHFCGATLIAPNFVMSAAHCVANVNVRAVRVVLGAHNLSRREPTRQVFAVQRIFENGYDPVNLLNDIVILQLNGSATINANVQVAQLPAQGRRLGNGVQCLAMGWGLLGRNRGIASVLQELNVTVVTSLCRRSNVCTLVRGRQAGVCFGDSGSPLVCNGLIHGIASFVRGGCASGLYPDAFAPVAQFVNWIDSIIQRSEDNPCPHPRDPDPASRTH
Summary of the method: (§1)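 HLE, active-site titrated, assayed with MeO-Suc-AAPV-p-NA in 0.1 M Hepes, 0.5 M NaCl, 0.1% Tween 80, pH 8.0, 10% DMSO, 25 °C. Preincubation method ([HLE]0 20 nM, [I]0 1-10 µM) or progress curves (30 nM enzyme, [S]0 100 µM, [I]0 0.05-70 µM), 405 nm. Constants reflect the initial inactivation step. ki, KI fitted.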

[3] = molecular target: Prothrombin (Homo sapiens) (UniProt P00734); experiment: Compound was evaluated for the kinetic parameter Ki/KI(1/M.1/S) by its ability to inhibit human thrombin
Summary of the method: (§2)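 Human thrombin, active-site titrated, with chromogenic substrate S-2238 in 0.01 M Hepes, 0.01 M Tris, 0.1 M NaCl, 0.1% PEG6000, pH 7.5, 10% DMSO, 25 °C. Preincubation method ([THR]0 1.45 nM, [I]0 1-10 µM) or progress curves ([THR]0 0.58 nM, [S]0 10 µM, [I]0 1-14 µM), absorbance at 405 nm. ki and KI fitted; ki/KI = kobs/[I] at low inhibitor.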

[4] = molecular target: Chymotrypsinogen A (Bos taurus) (UniProt P00766); experiment: Compound was evaluated for the kinetic parameter Ki/KI(1/M.1/S) by its ability to inhibit the Alpha-CT (Bovine alpha-chymotrypsin) enzyme [ki(se-1) andKi(uM)]
[5] = molecular target: T1, Neutrophil elastase (Homo sapiens); experiment: Evaluated for the kinetic parameter Ki/KI(1/M.1/S) by its ability to inhibit the HLE(Human Leukocyte Elastase) enzyme [ki(se-1) andKi(uM)]; summary of the method: as §1
[6] = molecular target: Prothrombin (Homo sapiens) (UniProt P00734); experiment: Evaluation of kinetic parameter Ki/KI(1/M.1/S) by its ability to inhibit human thrombin.; summary of the method: as §2
[7] = molecular target: Chymotrypsinogen A (Bos taurus) (UniProt P00766); experiment: Compound was evaluated for the kinetic parameter Ki/KI(1/M.1/S) by its ability to inhibit the Alpha-CT (Bovine alpha-chymotrypsin) enzyme.
[8] = molecular target: Chymotrypsinogen A (Bos taurus) (UniProt P00766); experiment: Evaluation of kinetic parameter Ki/KI(1/M.1/S) by its ability to inhibit the Alpha-CT (Bovine alpha-chymotrypsin) enzyme; No inactivation at 10 uM
[9] = molecular target: T1, Neutrophil elastase (Homo sapiens); experiment: Compound was evaluated for the kinetic parameter Ki/KI(1/M.1/S) by its ability to inhibit the HLE(Human Leukocyte Elastase) enzyme; No inactivation at 10 uM; summary of the method: as §1
[10] = molecular target: Chymotrypsinogen A (Bos taurus) (UniProt P00766); experiment: Compound was evaluated for the kinetic parameter Ki/KI(1/M.1/S) by its ability to inhibit the Alpha-CT (Bovine alpha-chymotrypsin) enzyme[ki(se-1) andKi(uM)]

| Compound | Ki/KI [1] [M⁻¹ s⁻¹] | Ki/KI [2] [M⁻¹ s⁻¹] | Ki/KI [6] | Ki/KI [8] | further results |
| --- | --- | --- | --- | --- | --- |
| O=C(Oc1cccc(Cl)n1)c1cc2cc(CCl)ccc2oc1=O | 107000 | 26000 |  |  | Ki/KI [3]: 7200 M⁻¹ s⁻¹ |
| O=C(Oc1cncc(Cl)c1)c1cc2cc(CCl)ccc2oc1=O |  |  |  |  | Ki/KI [4]: 31000 M⁻¹ s⁻¹; Ki/KI [5]: 64600 M⁻¹ s⁻¹; Ki/KI [3]: 200 M⁻¹ s⁻¹ |
| O=C(Oc1cccnc1)c1cc2cc(CCl)ccc2oc1=O |  |  | No inactivation |  | Ki/KI [4]: 14800 M⁻¹ s⁻¹; Ki/KI [5]: 770 M⁻¹ s⁻¹ |
| O=C(Oc1ccccc1)c1cc2cc(CCl)ccc2oc1=O |  | 23 |  |  | Ki/KI [3]: 200 M⁻¹ s⁻¹; Ki/KI [7]: 100000 M⁻¹ s⁻¹ |
| Cc1ccnc(OC(=O)c2cc3cc(CCl)ccc3oc2=O)c1 | 5950 | 300 |  |  | Ki/KI [3]: 3900 M⁻¹ s⁻¹ |
| O=C(Oc1cccnc1Cl)c1cc2cc(CCl)ccc2oc1=O | 4300 | 3310 |  |  |  |
| Cc1cncc(OC(=O)c2cc3cc(CCl)ccc3oc2=O)c1 | 2500 | 1000 | No inactivation |  |  |
| O=C(Oc1cncc(Cl)c1)c1cc2ccccc2oc1=O |  | 32800 | No inactivation | No inactivation |  |
| O=C(Nc1cccnc1)c1cc2cc(CCl)ccc2oc1=O |  |  |  |  | Ki/KI [9]: No inactivation |
| O=C(Oc1ccc(Cl)cn1)c1cc2cc(CCl)ccc2oc1=O | 2500 | 110 | No inactivation |  |  |
| O=C(Oc1cccnc1[N+](=O)[O-])c1cc2cc(CCl)ccc2oc1=O | 4500 | 4000 |  |  |  |
| O=C(Nc1cccnc1Cl)c1cc2cc(CCl)ccc2oc1=O |  |  |  | No inactivation | Ki/KI [9]: No inactivation |
| O=C(Oc1cccnc1Br)c1cc2cc(CCl)ccc2oc1=O |  |  |  |  | Ki/KI [5]: 3000 M⁻¹ s⁻¹; Ki/KI [10]: 2700 M⁻¹ s⁻¹ |
| Cc1cccc(OC(=O)c2cc3cc(CCl)ccc3oc2=O)n1 | 3300 | 200 | No inactivation |  |  |
| COc1ccc(NC(=O)c2cc3cc(CCl)ccc3oc2=O)cn1 |  |  |  | No inactivation | Ki/KI [9]: No inactivation |
| O=C(Oc1cncc(Cl)c1)c1cc2cc(Br)ccc2oc1=O |  | 58000 |  | No inactivation |  |
| Cc1ccc(OC(=O)c2cc3cc(CCl)ccc3oc2=O)cn1 | 1000 |  | No inactivation |  | Ki/KI [9]: No inactivation |
| Cc1ccc(OC(=O)c2cc3cc(CCl)ccc3oc2=O)c([N+](=O)[O-])n1 | 1500 |  |  |  | Ki/KI [9]: No inactivation |
| O=C(Oc1ccccn1)c1cc2cc(CCl)ccc2oc1=O | 1670 | 420 |  |  | Ki/KI [3]: 240 M⁻¹ s⁻¹ |

Now from value to compound, other results behind:

| Ki/KI [1] [M⁻¹ s⁻¹] | Ki/KI [2] [M⁻¹ s⁻¹] | Ki/KI [6] | Ki/KI [8] | Compound | further results |
| --- | --- | --- | --- | --- | --- |
|  | 107000 | No inactivation | No inactivation | CC(=O)OCc1ccc2oc(=O)c(C(=O)Oc3cncc(Cl)c3)cc2c1 |  |
|  | 95500 | No inactivation | No inactivation | CC(C)(C)C(=O)OCc1ccc2oc(=O)c(C(=O)Oc3cncc(Cl)c3)cc2c1 |  |
|  | 62000 | No inactivation | No inactivation | CCC(=O)OCc1ccc2oc(=O)c(C(=O)Oc3cncc(Cl)c3)cc2c1 |  |
|  | 72700 | No inactivation | No inactivation | CCCC(=O)OCc1ccc2oc(=O)c(C(=O)Oc3cncc(Cl)c3)cc2c1 |  |
|  | 9100 | No inactivation | No inactivation | NCc1ccc2oc(=O)c(C(=O)Oc3cncc(Cl)c3)cc2c1 |  |
|  | 45000 | No inactivation | No inactivation | CC(C)C(=O)OCc1ccc2oc(=O)c(C(=O)Oc3cncc(Cl)c3)cc2c1 |  |
|  | 32500 | No inactivation | No inactivation | Cc1ccc2oc(=O)c(C(=O)Oc3cncc(Cl)c3)cc2c1 |  |
